According to ChEMBL document CHEMBL4715802, “Novel Irreversible Agonists Acting at the A Adenosine Receptor” (J Med Chem, 2016):
Activity calls are given as the source filed them. The calls are words filed in the database; no cut-off is given here.

Columns and labels:
Flp-In-CHO [1] = experiment: Stimulation of ERK1/2 phosphorylation in Flp-In-CHO cells incubated for 5 mins; assay type: cell-based; details: Cricetulus griseus
In short: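 A1AR-FlpInCHO cells were seeded at 4×10^4/well and serum-starved for about 18 h. Cells were stimulated with agonist for 5 min at 37°C, then lysed, and pERK1/2 was detected by SureFire. […] Curves were fitted for pEC50 and Emax. Three experiments in duplicate.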

Adenosine receptor A1 [2] = target: T1, Adenosine receptor A1 (Homo sapiens, UniProt P30542); experiment: Irreversible agonist activity at human adenosine A1 receptor expressed in Flp-In-CHO cells assessed as stimulation of ERK1/2 phosphorylation incubated for 5 mins; assay type: cell-based
T1 sequence (P30542 whole entry): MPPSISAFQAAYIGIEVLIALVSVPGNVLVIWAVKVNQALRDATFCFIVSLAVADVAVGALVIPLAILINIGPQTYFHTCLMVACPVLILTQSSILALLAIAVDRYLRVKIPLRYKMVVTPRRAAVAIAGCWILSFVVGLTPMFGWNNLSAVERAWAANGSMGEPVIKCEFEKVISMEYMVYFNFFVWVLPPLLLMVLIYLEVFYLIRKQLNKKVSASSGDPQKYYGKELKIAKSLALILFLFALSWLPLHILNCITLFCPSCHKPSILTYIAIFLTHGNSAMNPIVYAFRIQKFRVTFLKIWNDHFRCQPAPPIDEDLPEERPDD

[3] = target: T2, Adenosine receptor A1 (Homo sapiens) (UniProt P30542); experiment: Irreversible agonist activity at human adenosine A1 receptor expressed in Flp-In-CHO cells assessed as induction of positive change of cellular impedance at 1 uM incubated for 1.5 hrs followed by addition of 1 uM A1AR selective antagonist SLV320 by xCELLigence real-time cell analysis; assay type: cell-based; details: filed as agonist
T2 sequence (whole entry): T1 sequence (P30542 whole entry)
In short: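 A1AR-FlpInCHO cells were seeded at 4×10^4/well, serum-starved for about 18 h, and equilibrated in the impedance reader for at least 1 h at 37°C. Cells were exposed to 1 µM agonist and impedance was recorded every 15 s. After about 1.5–1.7 h, 1 µM SLV320 was added and recording continued. […] Three experiments in duplicate.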

[4] = target: T2, Adenosine receptor A1 (Homo sapiens); experiment: Binding affinity to human adenosine A1 receptor expressed in Flp-In-CHO cell membranes assessed as [3H]DPCPX binding level at 10 uM incubated for 1 hr followed by washing by liquid scintillation counting based equilibrium radioligand binding assay; details: Cell membrane
In short: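 Membranes from A1AR-FlpInCHO cells were pre-incubated with 10 µM ligand in PBS with 1 unit ADA for 1 h at 37°C. They were then washed 3× with PBS, with 1 h at 37°C between washes, and resuspended in HME buffer. [3H]DPCPX at 0.1–12 nM was bound for 1 h at 37°C, filtered and β-counted. Nonspecific binding was defined with 1 µM SLV320. Results are expressed as % of buffer-pretreated Bmax, from three experiments in duplicate.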

Adenosine receptor A1 [5] = target: T1, Adenosine receptor A1; experiment: Irreversible agonist activity at human adenosine A1 receptor expressed in Flp-In-CHO cells assessed as effect on forskolin-induced cAMP accumulation incubated for 30 mins by LANCE cAMP detection assay; assay type: functional, cell-based
In short: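 For Gi/o-coupled A1 or A3 FlpInCHO cells, cells were preincubated for 30 min at 37°C in stimulation buffer containing 10 µM rolipram. Agonist (10 pM–10 µM) was then added with 3 µM forskolin for 30 min at 37°C. The reaction was stopped with ethanol, cells were lysed, and cAMP was read by LANCE TR-FRET. Three to four experiments in duplicate.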

[6] = target: T2, Adenosine receptor A1 (Homo sapiens); experiment: Binding affinity to human adenosine A1 receptor expressed in Sf9 cells assessed protein melting temperature at 10 uM incubated for 30 mins by Thermo-fluor assay; assay type: cell membranes; details: Cell membrane, filed as agonist
In short: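 Human A1AR was purified from Sf9 cells in LMNG/CHS. 0.2 µg receptor was incubated with 10 µM compound for 20 h at 4°C in HEPES pH 7.5 buffer with ADA. CPM dye at 10 µM final was added for 30 min at rt. The sample was heated from 4 to 80°C in 3° steps, holding 90 s each, and fluorescence was read at 380/470 nm to derive Tm. Three experiments in duplicate.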

[7] = target: T2, Adenosine receptor A1 (Homo sapiens); experiment: Binding affinity to human adenosine A1 receptor expressed in NECA-pre-treated Flp-In-CHO cell membranes assessed as [35S]GTP-gamma-S incorporation level at 10 uM incubated for 40 mins followed by washing by liquid scintillation counting; details: Cell membrane
In short: (§1)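 Membranes were pretreated with 10 µM ligand and washed as for the [3H]DPCPX assay. […] 300 pM [35S]GTPγS was then added for 40 min at 20°C, followed by filtration and counting. Values are normalised to NECA-stimulated vehicle-pretreated membranes.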

[8] = target: T2, Adenosine receptor A1 (Homo sapiens); experiment: Binding affinity to human adenosine A1 receptor expressed in Flp-In-CHO cell membranes assessed as basal [35S]GTP-gamma-S incorporation level at 10 uM incubated for 40 mins followed by washing by liquid scintillation counting; details: Cell membrane; in short: as §1
Flp-In-CHO [9] = experiment: Effect on forskolin-induced cAMP accumulation in Flp-In-CHO cells incubated for 30 mins by LANCE cAMP detection assay; assay type: functional, cell-based; details: Cricetulus griseus
[10] = target: T2, Adenosine receptor A1 (Homo sapiens); experiment: Irreversible agonist activity at human adenosine A1 receptor expressed in Flp-In-CHO cells assessed as induction of positive change of cellular impedance at 1 uM incubated for 2 hrs by xCELLigence real-time cell analysis; assay type: cell-based; details: filed as agonist
In short: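 A1AR-FlpInCHO cells were serum-starved for about 18 h and equilibrated for at least 1 h at 37°C. 1 µM agonist or vehicle was added and impedance was recorded at 15 s intervals. […] Three experiments in duplicate.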

Adenosine receptor A2b = target: T3, Adenosine receptor A2b (Homo sapiens, UniProt P29275); experiment: Irreversible agonist activity at human adenosine A2B receptor expressed in Flp-In-CHO cells assessed as effect on forskolin-induced cAMP accumulation incubated for 30 mins by LANCE cAMP detection assay; assay type: functional, cell-based
T3 sequence (P29275 whole entry): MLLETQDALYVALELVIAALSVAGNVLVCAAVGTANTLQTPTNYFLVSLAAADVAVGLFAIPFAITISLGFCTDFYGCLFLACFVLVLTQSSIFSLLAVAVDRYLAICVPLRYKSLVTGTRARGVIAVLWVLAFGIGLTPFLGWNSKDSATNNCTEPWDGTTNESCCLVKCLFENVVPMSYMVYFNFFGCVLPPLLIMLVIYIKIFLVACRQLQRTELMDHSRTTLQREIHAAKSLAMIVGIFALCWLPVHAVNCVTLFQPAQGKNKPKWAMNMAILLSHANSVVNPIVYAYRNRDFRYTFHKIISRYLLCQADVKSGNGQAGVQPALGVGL
In short: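 A2BAR-FlpInCHO cells in stimulation buffer with rolipram were exposed to agonist with no preincubation, then stopped with ethanol, lysed, and cAMP was detected by LANCE. Three to four experiments in duplicate.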

Adenosine receptor A3 = target: T4, Adenosine receptor A3 (Homo sapiens, UniProt P0DMS8); experiment: Irreversible agonist activity at human adenosine A3 receptor expressed in Flp-In-CHO cells assessed as effect on forskolin-induced cAMP accumulation incubated for 30 mins by LANCE cAMP detection assay; assay type: functional, cell-based
T4 sequence (P0DMS8 whole entry): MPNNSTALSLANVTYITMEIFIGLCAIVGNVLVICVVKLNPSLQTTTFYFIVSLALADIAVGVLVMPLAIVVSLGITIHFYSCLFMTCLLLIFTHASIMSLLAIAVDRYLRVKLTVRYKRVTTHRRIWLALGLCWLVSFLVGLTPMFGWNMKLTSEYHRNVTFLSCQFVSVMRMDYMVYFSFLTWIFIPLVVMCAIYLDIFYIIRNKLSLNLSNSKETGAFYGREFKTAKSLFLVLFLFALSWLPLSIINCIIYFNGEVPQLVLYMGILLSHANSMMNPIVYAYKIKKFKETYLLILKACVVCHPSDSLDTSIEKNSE
In short: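 For Gi/o-coupled A1 or A3 FlpInCHO cells, cells were preincubated for 30 min at 37°C in stimulation buffer containing 10 µM rolipram. Agonist (10 pM–10 µM) was then added with 3 µM forskolin for 30 min at 37°C. The reaction was stopped with ethanol, cells were lysed, and cAMP was read by LANCE TR-FRET. […] Three to four experiments in duplicate.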

Adenosine receptor A2a = Adenosine receptor A2a (Homo sapiens, UniProt P29274); experiment: Irreversible agonist activity at human adenosine A2A receptor expressed in Flp-In-CHO cells assessed as effect on forskolin-induced cAMP accumulation incubated for 30 mins by LANCE cAMP detection assay; assay type: functional, cell-based
Adenosine receptor A2a, sequence (P29274 whole entry): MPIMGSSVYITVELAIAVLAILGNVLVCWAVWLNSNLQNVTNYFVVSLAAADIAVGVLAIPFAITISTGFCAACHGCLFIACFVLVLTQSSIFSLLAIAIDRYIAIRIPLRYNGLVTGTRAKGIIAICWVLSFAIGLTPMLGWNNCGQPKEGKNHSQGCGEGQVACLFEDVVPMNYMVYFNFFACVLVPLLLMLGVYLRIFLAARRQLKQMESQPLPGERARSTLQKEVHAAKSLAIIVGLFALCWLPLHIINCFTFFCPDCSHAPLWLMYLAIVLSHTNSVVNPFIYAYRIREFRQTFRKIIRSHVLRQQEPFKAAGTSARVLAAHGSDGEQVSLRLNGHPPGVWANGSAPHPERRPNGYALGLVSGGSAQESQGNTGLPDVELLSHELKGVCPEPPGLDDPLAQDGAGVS

[11] = target: T2, Adenosine receptor A1 (Homo sapiens); details: Sf9, Cell membrane, filed as agonist, dose 10.0 µM, time 30.0 min

OC[C@H]1O[C@@H](n2cnc3c(NCCNC(=S)Nc4ccc(N=C=S)cc4)ncnc32)[C@H](O)[C@@H]1O
Activity (Flp-In-CHO [1]): inactive | EC50 (Adenosine receptor A1 [2]): 3.16 nM | Activity [3]: Active

OC[C@H]1O[C@@H](n2cnc3c(Nc4ccc(CNC(=S)Nc5ccc(N=C=S)cc5)cc4)ncnc32)[C@H](O)[C@@H]1O
Activity ([4]; filed as agonist): 8% | EC50 (Adenosine receptor A1 [5]): 55 nM | Tm [6]: 46.6 °C | Activity ([7]; filed as agonist): Active | Activity [8]: 124% | Activity (Flp-In-CHO [9]): inactive | Activity [10]: Active | Activity (Flp-In-CHO [1]): inactive | EC50 (Adenosine receptor A1 [2]): 1.58 nM | EC50 (Adenosine receptor A2b): 224 nM | EC50 (Adenosine receptor A3): 44.7 nM | EC50 (Adenosine receptor A2a): 67.6 nM | Activity [3]: Active

CCCn1c(=O)c2nc(C3CCCC3)[nH]c2n(CCCOC(=O)c2ccc(S(=O)(=O)F)cc2)c1=O
Activity ([4]; filed as agonist): 2% | Activity ([7]; filed as agonist): 32% | Activity ([8]; filed as agonist): 37%

OC[C@H]1O[C@@H](n2cnc3c(Nc4ccc(CN=C=S)cc4)ncnc32)[C@H](O)[C@@H]1O
EC50 (Adenosine receptor A1 [5]): 269 nM | Tm [6]: 42.7 °C | Activity (Flp-In-CHO [9]): inactive | Activity [10]: Active | Activity (Flp-In-CHO [1]): inactive | EC50 (Adenosine receptor A1 [2]): 20 nM | EC50 (Adenosine receptor A2b): 708 nM | EC50 (Adenosine receptor A3): 347 nM | EC50 (Adenosine receptor A2a): 646 nM | Activity [3]: Active

O=C(NCc1ccc(Nc2ncnc3c2ncn3[C@@H]2O[C@H](CO)[C@@H](O)[C@H]2O)cc1)c1ccc(S(=O)(=O)F)cc1
Activity ([4]; filed as agonist): 16% | EC50 (Adenosine receptor A1 [5]): 0.912 nM | Tm [6]: 46.7 °C | Activity ([7]; filed as agonist): Active | Activity [8]: 134% | Activity (Flp-In-CHO [9]): inactive | Activity [10]: Active | Activity (Flp-In-CHO [1]): inactive | EC50 (Adenosine receptor A1 [2]): 1 nM | EC50 (Adenosine receptor A2b): 117 nM | EC50 (Adenosine receptor A3): 135 nM | Activity [3]: Active

O=C(NCCCCCCNc1ncnc2c1ncn2[C@@H]1O[C@H](CO)[C@@H](O)[C@H]1O)c1ccc(S(=O)(=O)F)cc1
Activity (Flp-In-CHO [1]): inactive

O[C@H]1CC[C@H](Nc2nc(-c3ccccc3)nc3[nH]ccc23)CC1
Activity ([7]; filed as agonist): 37%

O=C(NCCCCCCCCCCNc1ncnc2c1ncn2[C@@H]1O[C@H](CO)[C@@H](O)[C@H]1O)C1=CC2C=CC1CC2 (stereo partly drawn)
Activity (Flp-In-CHO [1]): inactive | EC50 (Adenosine receptor A1 [2]): 25.1 nM

OC[C@H]1O[C@@H](n2cnc3c(NCCCCCCCCCCN=C=S)ncnc32)[C@H](O)[C@@H]1O
Activity [10]: Active | Activity (Flp-In-CHO [1]): inactive | EC50 (Adenosine receptor A1 [2]): 79.4 nM

O=C(NCCCCCCCCCCNc1ncnc2c1ncn2[C@@H]1O[C@H](CO)[C@@H](O)[C@H]1O)c1ccc(S(=O)(=O)F)cc1
Activity (Flp-In-CHO [1]): inactive

CCNC(=O)[C@H]1O[C@@H](n2cnc3c(N)ncnc32)[C@H](O)[C@@H]1O
Activity [4]: 108% | ΔTm [11]: 4 °C | Tm [6]: 38.7 °C | Activity [7]: 99% | Activity [8]: 57% | Activity (Flp-In-CHO [9]): inactive | Activity [10]: Active | Activity (Flp-In-CHO [1]): inactive

OC[C@H]1O[C@@H](n2cnc3c(NCCCCCCNC(=S)Nc4ccc(N=C=S)cc4)ncnc32)[C@H](O)[C@@H]1O
Activity (Flp-In-CHO [1]): inactive

O=C(NCCNc1ncnc2c1ncn2[C@@H]1O[C@H](CO)[C@@H](O)[C@H]1O)C1=CC2C=CC1CC2 (stereo partly drawn)
Activity (Flp-In-CHO [1]): inactive

OC[C@H]1O[C@@H](n2cnc3c(NCCN=C=S)ncnc32)[C@H](O)[C@@H]1O
Activity (Flp-In-CHO [1]): inactive | EC50 (Adenosine receptor A1 [2]): 158 nM

OC[C@H]1O[C@@H](n2cnc3c(NCCCCCCN=C=S)ncnc32)[C@H](O)[C@@H]1O
Activity (Flp-In-CHO [1]): inactive

O=C(NCCCCCCNc1ncnc2c1ncn2[C@@H]1O[C@H](CO)[C@@H](O)[C@H]1O)C1=CC2C=CC1CC2 (stereo partly drawn)
Activity (Flp-In-CHO [1]): inactive | EC50 (Adenosine receptor A1 [2]): 15.8 nM

OC[C@H]1O[C@@H](n2cnc3c(NCCCCCCCCCCNC(=S)Nc4ccc(N=C=S)cc4)ncnc32)[C@H](O)[C@@H]1O
Activity (Flp-In-CHO [1]): inactive

O=C(NCc1ccc(Nc2ncnc3c2ncn3[C@@H]2O[C@H](CO)[C@@H](O)[C@H]2O)cc1)C1=CC2C=CC1CC2 (stereo partly drawn)
Activity [10]: Active | Activity (Flp-In-CHO [1]): inactive | EC50 (Adenosine receptor A1 [2]): 1.58 nM
